Active and inactive are the calls of the source. The rule behind the calls is not given here. Bounds are passed on as bounds.

Assay [1] concerns Pneumocystis carinii. Briefly: Antipneumocystis activity against Pneumocystis carinii after 24 to 72 hrs by ATP-based luciferin-luciferase assay. The class given is functional, organism-based. The method, boiled down: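 P. carinii from immunosuppressed rat lungs (methylprednisolone 20 mg/kg s.c. weekly) was cryopreserved. It was exposed to compounds diluted in RPMI 1640 at 36 °C, 5% CO2, for 24, 48 and 72 h. ATP was measured by luciferin-luciferase luminescence after background subtraction. Triplicate wells of duplicate assays were averaged. % ATP reduction was calculated against media control, and IC50 came from linear regression.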

The subject of a further assay is A549. Briefly: Cytotoxicity against human A549 cells assessed as decrease in cell viability after 24 to 72 hrs by ATP-based luciferin-luciferase assay. The essentials: (§1)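 A549 cells in DMEM and L2 cells in F12, each with 10% fetal calf serum, 1% MEM vitamins and 1% NEAA, were plated at 2 × 10^5/ml and grown to confluence. They were exposed first to 100 µg/ml, then to 100, 10, 1 and 0.1 µg/ml, for 24, 48 and 72 h in duplicate wells. Cells were lysed with 0.1 M NaOH and ATP was read by luciferin-luciferase luminescence. IC50 came from linear regression of % ATP reduction.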

Assay [2] relates to Pneumocystis carinii. Kind of assay: Antipneumocystis activity against Pneumocystis carinii at 100 ug/ml after 24 to 72 hrs by ATP-based luciferin-luciferase assay. The class given is functional, organism-based. The essentials:
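Single high-dose screen at 100 µg/ml against rat-derived, cryopreserved P. carinii in RPMI 1640 at 36 °C, 5% CO2, read at 24, 48 and 72 h. ATP was measured by luminescence after background subtraction, with triplicate wells of duplicate assays averaged. % ATP reduction was calculated relative to media control. Controls were media, DMSO vehicle, ampicillin 10 µg/ml and pentamidine isethionate 1 µg/ml.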

A short description of assay [3]: Cytotoxicity against rat L2 cells assessed as decrease in cell viability after 24 to 72 hrs by ATP-based luciferin-luciferase assay. The method, boiled down:
as §1

The target of assay [4] is Luciferin 4-monooxygenase (Photinus pyralis) (UniProt P08659). Briefly: Effect on luciferin/firefly luciferase reaction assessed as quench effect at 100 ug/ml.
Sequence of Luciferin 4-monooxygenase (Photinus pyralis) (P08659 whole entry): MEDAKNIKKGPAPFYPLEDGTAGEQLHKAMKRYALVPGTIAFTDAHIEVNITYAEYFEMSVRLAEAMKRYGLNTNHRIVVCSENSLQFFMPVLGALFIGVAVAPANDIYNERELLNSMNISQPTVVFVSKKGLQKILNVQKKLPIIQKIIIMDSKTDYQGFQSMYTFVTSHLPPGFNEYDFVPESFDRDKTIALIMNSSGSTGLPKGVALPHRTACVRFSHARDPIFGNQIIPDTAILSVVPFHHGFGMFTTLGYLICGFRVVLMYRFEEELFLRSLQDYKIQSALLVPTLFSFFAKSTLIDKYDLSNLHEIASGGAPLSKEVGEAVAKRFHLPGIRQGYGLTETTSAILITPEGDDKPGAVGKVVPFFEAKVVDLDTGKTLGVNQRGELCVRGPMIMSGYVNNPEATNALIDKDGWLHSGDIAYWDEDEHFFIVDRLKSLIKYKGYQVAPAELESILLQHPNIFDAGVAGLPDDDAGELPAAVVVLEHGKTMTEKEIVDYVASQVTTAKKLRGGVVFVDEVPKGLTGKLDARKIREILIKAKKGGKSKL

Consider `N=C(N)c1ccc(NC(=O)COCC(=O)Nc2ccc(C(=N)N)cc2)cc1`, for which the values for the half-inhibitory concentration (IC50) (in the assay with Pneumocystis carinii [1]; with A549; in assay [3]) were 0.146 µM, > 100 µM and > 100 µM, respectively. Besides, the result with Pneumocystis carinii [2] was Active. Further, the outcome in assay [4] was inactive.
Consider `N=C(N)c1ccc(OCCOCCOc2ccc(C(=N)N)cc2[N+](=O)[O-])c([N+](=O)[O-])c1`, for which the results for the half-maximal inhibitory concentration (IC50) (in the assay with Pneumocystis carinii [1]; with A549; in assay [3]) were 0.014 µM, > 100 µM and 176 µM, respectively. In addition, the outcome with Pneumocystis carinii [2] was Active. Further, in assay [4], the result was inactive.
As to `CN(C(=O)CCCC(=O)N(C)c1ccc(C(=N)N)cc1)c1ccc(C(=N)N)cc1`, the IC50 (commonly the concentration that inhibits the measured activity by half) was 0.303 µM with Pneumocystis carinii [1], > 100 µM in the assay with A549 and > 100 µM in assay [3]. In addition, the result with Pneumocystis carinii [2] was Active. In addition, in assay [4], the outcome was inactive.
As for `CCCNC(=N)c1ccc(CN2CCN(Cc3ccc(C(=N)NCCC)cc3)CC2)cc1`, the values for the half-inhibitory concentration (IC50) (in the assay with Pneumocystis carinii [1]; in the assay on A549; in assay [3]) were 1.69 µM, > 100 µM and > 100 µM, respectively. Further, the outcome with Pneumocystis carinii [2] was Active. In addition, in assay [4], the result was inactive.
In the case of `Cc1cc(C(=N)N)cc(C)c1OCCOCCOc1c(C)cc(C(=N)N)cc1C`, the IC50 in the assay with Pneumocystis carinii [1] stood at 0.175 µM; with A549, 75.8 µM; in assay [3] it was 16.7 µM. Also, the result in the assay with Pneumocystis carinii [2] was Active. Further, the outcome in assay [4] was inactive.
On to `N=C(N)c1ccc(OCCCCCOc2ccc(C(=N)N)cc2)cc1` [PENTAMIDINE], for which, in assay [3], the IC50 is 33.8 µM.
Consider `N=C(N)c1ccc(CN2CCN(Cc3ccc(C(=N)N)cc3)CC2)cc1`, for which the values for the IC50 (with Pneumocystis carinii [1]; with A549; in assay [3]) were 0.109 µM, > 100 µM and > 100 µM, respectively. Further, the result in the assay with Pneumocystis carinii [2] was Active. Also, in assay [4], the result was inactive.
As to `Cc1cc(C(=N)N)cc(C)c1OCCN(CCOc1c(C)cc(C(=N)N)cc1C)S(=O)(=O)c1ccccc1`, the IC50 with Pneumocystis carinii [1] is 1.52 µM; with A549 it was > 100 µM; in assay [3], > 100 µM. Besides, the result in the assay with Pneumocystis carinii [2] was Active. In addition, the result in assay [4] was inactive.
In the case of `N=C(N)c1ccc(NC(=O)CSCC(=O)Nc2ccc(C(=N)N)cc2)cc1`, the half-inhibitory concentration (IC50) with Pneumocystis carinii [1] was 0.568 µM; in the assay on A549, > 100 µM; in assay [3], > 100 µM. Also, in the assay on Pneumocystis carinii [2], the outcome was Active. In addition, the result in assay [4] was inactive.
For `c1cc(C2=NCCN2)ccc1SCCOCCSc1ccc(C2=NCCN2)cc1`, the concentration for half-maximal inhibition (IC50) with Pneumocystis carinii [1] is 0.01 µM; in the assay with A549 it was 30.6 µM; in assay [3], > 100 µM. For the same compound, the result with Pneumocystis carinii [2] was Active. Moreover, in assay [4], the outcome was inactive.
The like results for `CCCCNC(=N)c1ccc(CN2CCN(Cc3ccc(C(=N)NCCCC)cc3)CC2)cc1` were, in that order, 0.083 µM, > 100 µM, > 100 µM, “Active” and “inactive”.
In the case of `C/N=C(\NC)c1ccc(CN2CCN(Cc3ccc(/C(=N/C)NC)cc3)CC2)cc1`, the outcome in the assay on Pneumocystis carinii [2] was inactive.
Regarding `CN(C(=O)CCC(=O)N(C)c1ccc(C(=N)N)cc1)c1ccc(C(=N)N)cc1`, the IC50 in the assay with Pneumocystis carinii [1] was 0.076 µM; in the assay on A549, > 100 µM; in assay [3], > 100 µM. In addition, in the assay on Pneumocystis carinii [2], the outcome was Active. For the same compound, in assay [4], the outcome was inactive.
Turning to `CCN(CCOc1ccc(C(=N)N)cc1)CCOc1ccc(C(=N)N)cc1`, the IC50 in the assay on Pneumocystis carinii [1] is < 0.209 µM; in the assay on A549, > 100 µM; in assay [3] it was > 100 µM. Moreover, the outcome in the assay with Pneumocystis carinii [2] was Active. The outcome in assay [4] was inactive.
For the compound `N=C(N)c1ccc(SCCOCCSc2ccc(C(=N)N)cc2)cc1`, the 50% inhibitory concentration (IC50) in the assay with Pneumocystis carinii [1] is < 0.223 µM; with A549, 50.9 µM; in assay [3] it was 26.4 µM. Also, in the assay with Pneumocystis carinii [2], the result was Active. The outcome in assay [4] was inactive.
Take `CN(C(=O)CCCCC(=O)N(C)c1ccc(C(=N)N)cc1)c1ccc(C(=N)N)cc1`: the IC50 was 0.012 µM in the assay with Pneumocystis carinii [1], > 100 µM in the assay with A549 and > 100 µM in assay [3]. Besides, the outcome in the assay with Pneumocystis carinii [2] was Active. Also, the result in assay [4] was inactive.
Turning to `N=C(N)c1ccc(NCCOCCNc2ccc(C(=N)N)cc2N)c(N)c1`, the IC50 in the assay with Pneumocystis carinii [1] is < 0.175 µM; in the assay on A549 it was > 100 µM; in assay [3] it was > 100 µM. The outcome with Pneumocystis carinii [2] was Active. The Activity in assay [4] is 15%.
On to `CCCCCNC(=N)c1ccc(CN2CCN(Cc3ccc(C(=N)NCCCCC)cc3)CC2)cc1`, for which the IC50 is 0.041 µM with Pneumocystis carinii [1], > 100 µM in the assay on A549 and > 100 µM in assay [3]. For the same compound, the result in the assay with Pneumocystis carinii [2] was Active. For the same compound, the outcome in assay [4] was inactive.
`N=C(N)c1ccc(NCCOCCNc2ccc(C(=N)N)cc2[N+](=O)[O-])c([N+](=O)[O-])c1`: the IC50 in the assay on Pneumocystis carinii [1] was 0.062 µM; in the assay with A549, > 100 µM; in assay [3], > 100 µM. Also, in the assay on Pneumocystis carinii [2], the outcome was Active. Besides, in assay [4], the result was inactive.
Consider `COc1cc(C(=N)N)cc(Br)c1OCCCCCOc1c(Br)cc(C(=N)N)cc1OC`, for which the IC50 in the assay on Pneumocystis carinii [1] was 0.036 µM; with A549, 26.3 µM; in assay [3], 29.5 µM. Besides, the result in the assay on Pneumocystis carinii [2] was Active. Besides, the result in assay [4] was inactive.
Take `Cc1cc(C(=N)N)cc(C)c1OCCCCCOc1c(C)cc(C(=N)N)cc1C`: the IC50 is < 0.213 µM in the assay on Pneumocystis carinii [1], 32.2 µM in the assay with A549 and 19 µM in assay [3]. Also, the outcome in the assay with Pneumocystis carinii [2] was Active. Moreover, the outcome in assay [4] was inactive.
The like results for `N=C(N)c1ccc(OCCOCCOc2ccc(C(=N)N)cc2N)c(N)c1` were, in that order, 0.011 µM, > 100 µM, > 100 µM, “Active” and “inactive”.

For the origin of these results see ChEMBL document CHEMBL4261571, “Development of highly active anti-Pneumocystis bisbenzamidines: insight into the influence of selected substituents on the in vitro activity” (Medchemcomm, 2017).
